Assay results published in ChEMBL document CHEMBL1212911, “Identification of potent and selective amidobipyridyl inhibitors of protein kinase D” (J Med Chem, 2010).

What was measured:
[1] = molecular target: T1, Serine/threonine-protein kinase D2 (Homo sapiens, UniProt Q9BZL6); assay: Inhibition of PKD2 by TR-FRET assay
T1 sequence (Q9BZL6 whole entry): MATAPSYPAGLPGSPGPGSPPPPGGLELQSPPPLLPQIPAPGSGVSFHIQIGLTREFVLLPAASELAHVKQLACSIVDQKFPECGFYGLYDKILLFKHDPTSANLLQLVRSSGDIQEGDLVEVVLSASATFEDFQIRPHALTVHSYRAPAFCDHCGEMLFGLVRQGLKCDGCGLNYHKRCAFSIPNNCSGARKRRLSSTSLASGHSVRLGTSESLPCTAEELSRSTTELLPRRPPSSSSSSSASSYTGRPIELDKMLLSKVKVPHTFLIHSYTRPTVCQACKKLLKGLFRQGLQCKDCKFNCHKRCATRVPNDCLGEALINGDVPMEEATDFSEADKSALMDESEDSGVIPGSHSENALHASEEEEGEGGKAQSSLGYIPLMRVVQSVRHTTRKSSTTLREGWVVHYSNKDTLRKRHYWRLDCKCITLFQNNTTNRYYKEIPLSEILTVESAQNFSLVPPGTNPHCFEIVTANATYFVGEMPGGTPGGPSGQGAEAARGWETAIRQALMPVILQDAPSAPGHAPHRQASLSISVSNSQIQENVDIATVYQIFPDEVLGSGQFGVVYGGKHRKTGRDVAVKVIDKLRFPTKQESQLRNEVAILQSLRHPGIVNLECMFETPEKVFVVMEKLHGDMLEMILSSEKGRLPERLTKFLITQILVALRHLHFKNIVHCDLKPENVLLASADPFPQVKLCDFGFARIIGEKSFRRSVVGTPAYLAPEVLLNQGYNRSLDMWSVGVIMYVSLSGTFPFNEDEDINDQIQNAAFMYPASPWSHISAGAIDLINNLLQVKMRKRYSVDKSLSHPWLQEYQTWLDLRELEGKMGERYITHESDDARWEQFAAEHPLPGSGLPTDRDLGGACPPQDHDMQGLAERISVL

[2] = molecular target: T2, Serine/threonine-protein kinase D1 (Homo sapiens, UniProt Q15139); assay: Inhibition of PKD1 by TR-FRET assay
T2 sequence (Q15139 whole entry): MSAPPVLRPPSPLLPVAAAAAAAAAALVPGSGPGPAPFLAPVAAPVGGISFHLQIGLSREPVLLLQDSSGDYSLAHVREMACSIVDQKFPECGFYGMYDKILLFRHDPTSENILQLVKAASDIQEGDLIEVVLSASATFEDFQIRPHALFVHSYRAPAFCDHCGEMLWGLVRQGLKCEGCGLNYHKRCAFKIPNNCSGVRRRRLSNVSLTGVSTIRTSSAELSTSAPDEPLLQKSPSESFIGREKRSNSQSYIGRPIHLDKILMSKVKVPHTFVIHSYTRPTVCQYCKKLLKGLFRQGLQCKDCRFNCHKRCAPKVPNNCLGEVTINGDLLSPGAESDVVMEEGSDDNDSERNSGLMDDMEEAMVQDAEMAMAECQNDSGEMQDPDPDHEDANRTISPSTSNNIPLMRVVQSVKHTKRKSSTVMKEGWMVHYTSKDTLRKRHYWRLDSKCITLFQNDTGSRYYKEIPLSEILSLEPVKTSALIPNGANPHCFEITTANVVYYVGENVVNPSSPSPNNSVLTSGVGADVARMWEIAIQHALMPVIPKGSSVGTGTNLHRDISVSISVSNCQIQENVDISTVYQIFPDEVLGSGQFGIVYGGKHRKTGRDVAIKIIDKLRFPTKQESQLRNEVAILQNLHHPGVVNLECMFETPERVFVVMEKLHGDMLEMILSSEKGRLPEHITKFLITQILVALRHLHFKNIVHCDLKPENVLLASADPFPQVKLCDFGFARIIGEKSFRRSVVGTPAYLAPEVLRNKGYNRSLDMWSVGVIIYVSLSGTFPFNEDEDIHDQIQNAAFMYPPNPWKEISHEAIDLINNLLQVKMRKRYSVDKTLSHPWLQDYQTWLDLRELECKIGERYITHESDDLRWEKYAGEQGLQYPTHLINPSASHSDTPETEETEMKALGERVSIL
Outline: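 Full-length wild-type PKD1 expressed and purified from Sf9 cells, 0.2 μg/mL, in 35 mM Tris-HCl pH 7.5, 5 mM MgCl2, 0.02% Tween-20, 20 μM ATP, 1 mM DTT. Reaction started with 2 μM biotinylated syntide-2 and run 50 min at room temperature. Stopped with EDTA plus europium anti-rabbit IgG, anti-phospho-syntide-2 antibody and streptavidin-APC. LANCE TR-FRET 665/615 ratio read after 1 h. 11-point curves in triplicate gave IC50.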

[3] = molecular target: T2, Serine/threonine-protein kinase D1; assay: Inhibition of PKD1 assessed as inhibition of HDAC5 neuclear export
Outline: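 Neonatal rat ventricular myocytes infected with adenovirus encoding GFP-HDAC5 and plated on gelatin-coated wells. Cells exposed to compound and stimulated with PGF2α for 2 h, then fixed. Cytoplasmic versus nuclear GFP intensity quantified by high-content imaging.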

[4] = AUC (0 to 8 hrs) in Sprague-Dawley rat at 5 mg/kg, po; format: ADME, organism-based; set-up: time < 8 hr, dose 5 mg/kg, route oral; conditions: plasma
[5] = Cmax in rats after 5 mg/kg oral dose; format: ADME, organism-based; set-up: dose 5 mg/kg, route oral; conditions: Sprague-Dawley, rat, in vivo
[6] = Oral bioavailability in Sprague-Dawley rat at 5 mg/kg; format: ADME, organism-based; conditions: in vivo
Outline: (§1)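 Rats dosed iv 2 mg/kg (n = 2) or po 5 mg/kg (n = 3) in 10% NMP, 10% Cremophor, 80% pH 4.63 buffer. PK parameters derived from iv dosing, reported as mean ± SD.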

[7] = Volume of distribution at steady state in Sprague-Dawley rat at 2 mg/kg, iv and 5 mg/kg, po; format: ADME, organism-based; conditions: in vivo, read-out: Vdss; outline: as §1
[8] = Half life in rats after 2 mg/kg intravenous dose; format: ADME, organism-based; set-up: dose 2 mg/kg, route intravenous; conditions: Sprague-Dawley, rat, in vivo; outline: as §1
[9] = Clearance in Sprague-Dawley rat at 2 mg/kg, iv and 5 mg/kg, po; format: ADME, organism-based; conditions: in vivo; outline: as §1

| SMILES | IC50 [1] | IC50 [2] | EC50 [3] | AUC(0-t) at 8 h [4] | Cmax [5] | bioavailability [6] | Vd [7] | half-life [8] | clearance [9] |
| --- | --- | --- | --- | --- | --- | --- | --- | --- | --- |
| CN1CCN(c2cc(C(N)=O)cc(-c3ccnc(NC4CCCCC4)c3)n2)CC1 | 238 nM | 25 nM | 752 nM | – | – | – | – | – | – |
| c1cc(-c2cc(-c3cn[nH]c3)cc(N3CCNCC3)n2)cc(NC2CCCCC2)n1 | 1 nM | < 1 nM | 17 nM | – | – | – | – | – | – |
| FC(F)(F)c1cc(-c2ccnc(NC3CCCCC3)c2)nc(N2CCNCC2)c1 | – | – | 342 nM | 0.73 µM·h | 251 nM | 31% | – | – | – |
| N#Cc1cc(-c2ccnc(Nc3ccccc3)c2)nc(N2CCNCC2)c1 | 35 nM | 5 nM | 378 nM | 1.1 µM·h | 231 nM | 18% | 7.8 L/kg | 3.1 h | 31 mL/min/kg |
| O=C1NCc2c1cc(-c1ccnc(NC3CCCCC3)c1)nc2N1CCNCC1 | – | 35 nM | > 1000 nM | 0.1 µM·h | 31 nM | 5% | 35 L/kg | 6.2 h | 86 mL/min/kg |
| NC(=O)c1cc(-c2ccnc(Nc3ccccc3Cl)c2)nc(N2CCNCC2)c1 | 8 nM | 1 nM | 478 nM | – | – | – | – | – | – |
| NC(=O)c1cc(-c2ccnc(Nc3ccccc3)c2)nc(N2CCNCC2)c1 | 1 nM | 1 nM | 24 nM | – | – | – | – | – | – |
| NC(=O)c1cc(N[C@@H]2CCNC2)nc(-c2ccnc(NC3CCCCC3)c2)c1 | 18 nM | 2 nM | > 1000 nM | – | – | – | – | – | – |
| Cn1ccc(Nc2cc(-c3cc(C(N)=O)cc(N4CCNCC4)n3)ccn2)n1 | 7 nM | 1 nM | 674 nM | – | – | – | – | – | – |
| Cn1ccc(Nc2cc(-c3cc(C#N)cc(N4CCNCC4)n3)ccn2)n1 | 68 nM | – | 428 nM | – | – | – | – | – | – |
| NC(=O)c1cc(-c2ccnc(NC3CCCC3)c2)nc(N2CCNCC2)c1 | 59 nM | 6 nM | 202 nM | – | – | – | – | – | – |
| O=C1NCc2c1cc(N1CCNCC1)nc2-c1ccnc(NC2CCCCC2)c1 | – | 1 nM | 115 nM | – | – | – | – | – | – |
| NC(=O)c1cc(-c2ccnc(NC3CCCCC3)c2)nc(N2CCCC(N)C2)c1 (centres undefined) | 168 nM | 14 nM | > 1000 nM | – | – | – | – | – | – |
| NC(=O)c1cc(N[C@H]2CCNC2)nc(-c2ccnc(NC3CCCCC3)c2)c1 | 540 nM | 68 nM | > 1000 nM | – | – | – | – | – | – |
| CC1(C)CN(c2cc(C(N)=O)cc(-c3ccnc(NC4CCCCC4)c3)n2)CCN1 | 427 nM | 55 nM | > 1000 nM | – | – | – | – | – | – |

Second part, the compound after the results:

| IC50 [1] | IC50 [2] | EC50 [3] | AUC(0-t) at 8 h [4] | Cmax [5] | bioavailability [6] | Vd [7] | half-life [8] | clearance [9] | SMILES |
| --- | --- | --- | --- | --- | --- | --- | --- | --- | --- |
| 212 nM | 46 nM | > 1000 nM | – | – | – | – | – | – | NCC1CCN(c2cc(C(N)=O)cc(-c3ccnc(NC4CCCCC4)c3)n2)CC1 |
| – | – | 679 nM | – | – | – | – | – | – | C[C@@H]1CN(c2cc(C(N)=O)cc(-c3ccnc(NC4CCCCC4)c3)n2)CCN1 |
| – | > 1000 nM | – | – | – | – | – | – | – | NC(=O)c1cc(-c2ccnc(NC3CCCCC3)c2)nc(N2CCOCC2)c1 |
| 2 nM | < 1 nM | 92 nM | – | – | – | – | – | – | CC(C)Nc1cc(-c2cc(-c3cn[nH]c3)cc(N3CCNCC3)n2)ccn1 |
| 9 nM | 1 nM | > 1000 nM | – | – | – | – | – | – | NC(=O)c1cc(-c2ccnc(NC3CCOCC3)c2)nc(N2CCNCC2)c1 |
| 76 nM | 17 nM | 568 nM | – | – | – | – | – | – | FC(F)c1cc(-c2ccnc(NC3CCCCC3)c2)nc(N2CCNCC2)c1 |
| 8 nM | 1 nM | 438 nM | – | – | – | – | – | – | CC(C)Nc1cc(-c2cc(C(N)=O)cc(N3CCNCC3)n2)ccn1 |
| 31 nM | 4 nM | > 1000 nM | – | – | – | – | – | – | CCNc1cc(-c2cc(C(N)=O)cc(N3CCNCC3)n2)ccn1 |
| 86 nM | 8 nM | 831 nM | – | – | – | – | – | – | C[C@H]1CN(c2cc(C(N)=O)cc(-c3ccnc(NC4CCCCC4)c3)n2)CCN1 |
| 2 nM | < 1 nM | 234 nM | – | – | – | – | – | – | c1cc(-c2cc(-c3cn[nH]c3)cc(N3CCNCC3)n2)cc(NC2CCOCC2)n1 |
| 62 nM | 4 nM | 704 nM | – | – | – | – | – | – | c1cc(-c2cc(-c3cc[nH]n3)cc(N3CCNCC3)n2)cc(NC2CCCCC2)n1 |
